CAL PDZ FP-1: inhibitors of human CAL PDZ peptide binding; inhibition, % at 24.9 µM; Q9HD26; hit rate 0.92% among 300,000; purified CAL PDZ, TMR-peptide fluorescence polarization, 1 h;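 active means mean inhibition of at least 30% with at least half of replicates also reaching 30%; inconclusive means no clear call, values can overlap the other calls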;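 further: 0% = DMSO neutral control and 100% = excess unlabeled competitor peptide PRC23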
Rce1 inhib: inhibitors of yeast Ras-converting enzyme; Q03530; yeast membranes, quenched prenylated peptide cleavage fluorescence; calls only; hit rate 0.27% among 290,000; AID 2563;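 active means fall in fluorescence gain of 50% or more versus controls, with final raw signal at or below 3038400; inconclusive means same 50% fall but final raw signal above 3038400; inactive means fall in fluorescence gain under 50%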;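 further: plate controls were neutral control wells for no effect and wells lacking membranes for full effect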
Target sequence (Q03530 whole entry, looked up): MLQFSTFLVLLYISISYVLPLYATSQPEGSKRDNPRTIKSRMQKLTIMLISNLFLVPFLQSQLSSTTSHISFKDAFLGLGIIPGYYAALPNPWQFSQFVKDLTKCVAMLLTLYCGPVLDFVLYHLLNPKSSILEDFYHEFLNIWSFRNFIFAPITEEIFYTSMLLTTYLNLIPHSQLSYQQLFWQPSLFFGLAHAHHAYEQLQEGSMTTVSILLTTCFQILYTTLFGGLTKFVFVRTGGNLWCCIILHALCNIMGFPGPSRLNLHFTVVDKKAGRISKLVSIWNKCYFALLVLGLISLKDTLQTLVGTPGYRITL
AI-2 QS modul: modulators of Vibrio harveyi AI-2 quorum sensing system. Vibrio harveyi JMH597 AI-2 luminescence/OD600 ratio, 9 h; active compounds read low; strain lacks LuxN and CqsS sensors; 0 = neutral-control median. activity change, % at 7.5 µM. hit rate 0.4% among 300,000; in the data active means activity change below about -75%, passing the limit was not always enough; inconclusive means no clear call, values can overlap the other calls;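 further: luminescence divided by OD600 gain over 9 h not by final OD600 alone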
CAL PDZ FP-2: inhibitors of human CAL PDZ peptide binding; purified CAL PDZ, TMR-peptide fluorescence polarization, 1 h; inhibition, % at 20 µM; hit rate 0.02% among 330,000;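 active means highest replicate inhibition of at least 40%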;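 further: plate controls were DMSO neutral control wells for no effect and unlabeled competitor peptide control wells for full effect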
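System: purified tagged CAL PDZ domain construct (CerCALP). Schedule: 1 h incubation at room temperature before polarization reading. Medium: 25 mM sodium phosphate pH 7.4, 150 mM NaCl, TCEP, IgG, Thesit. Read-out: percent inhibition from loss of millipolarization. Measured by: FP readout, S and P plane fluorescence. Probe or stimulus: fluorescent TMR peptide probe.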
ARNT TACC3 PPI: disruptors of human ARNT/TACC3 interaction; Q9Y6A5; AlphaScreen His-ARNT PAS-B/GST-TACC3 binding, luminescence; TACC3 fragment carries E629A point mutation; hit rate 0.66% among 390,000; inhibition, % at 9.99 µM;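 active means mean inhibition of replicates at least 50% and at least half of replicates each reaching 50%; inconclusive means half or more replicates reach 50% but mean below 50%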;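 further: 0% = complete ARNT plus TACC3 wells and 100% = ARNT alone without TACC3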
Starred values were filed as active, the others as inactive; i = inactive; u = inconclusive; x = not tested or not shown; + = active, no number. Rows were chosen to be rich in hits. Some 1.7% of all compounds tested hit in one or more screens of this group.

SMILES | CAL PDZ FP-1 | Rce1 inhib | AI-2 QS modul | CAL PDZ FP-2 | ARNT TACC3 PPI
Cn1c(NCc2cccnc2)nc2c1c(=O)n(Cc1ccccc1F)c(=O)n2C | + | i | 4.1 | 5.9 | -0.6
S=C(Nc1ccccc1)Nn1cnnc1 | -3.7 | i | 48.3 | 0.3 | -2.2
CCCN1CCC(NC(=O)Nc2cc(Cl)ccc2OC)CC1 | 35.8* | i | 15.3 | -0.5 | 1.3
O=C(Nc1ccc(F)cc1)Oc1ccccc1N1CCOCC1 | -3.0 | + | 19.9 | -0.8 | -6.9
COc1ccc(/C=C/C(=O)NCC(=O)N/N=C(/CCC(=O)O)c2ccccc2)cc1 | 32.5* | i | 4.4 | -0.7 | -11.0
NC(=O)NOCc1c(Cl)cccc1Cl | 1.5 | i | 25.4 | x | 2.8
CCOc1ccc2oc(-c3ccccc3)c(C(=O)N3CCN(C)CC3)c2c1 | x | i | -6.2 | -0.9 | 1.2
O=C(CSc1ccc(-c2cccc([N+](=O)[O-])c2)nn1)NCc1ccccc1 | 0.5 | i | 7.2 | 0.3 | 0.3
CN(C)S(=O)(=O)n1cc(/C=C(\NC(=O)c2ccccc2F)C(=O)N2CCOCC2)c2ccccc21 | -0.8 | i | 13.0 | -0.7 | 18.8
Cc1ccc2cccc(NC(=S)NC(=O)c3ccnn3C)c2n1 | 5.2 | x | -1.1 | -1.4 | 2.7
Cc1ccc(Sc2ncccc2C(=O)O)cc1 | -0.6 | i | -79.6* | -1.0 | -28.3
CCOC(=O)N1CCC(=C(C#N)C(=O)Nc2cc(OC)ccc2OC)CC1 | 30.8* | i | 24.6 | -0.1 | 8.0
COc1ccc(NC(=O)CCN2CCN(S(=O)(=O)c3ccc(F)cc3)CC2)cc1 | x | i | 25.4 | -1.0 | 2.1
Cc1cc(-c2ccc(F)cc2)nc2cc(C(N)=O)nn12 | -1.8 | i | 13.3 | 2.1 | 40.8*
COc1cccc(/C=N/NC(=O)C(=O)N2CCCC2)c1O | -2.1 | i | 30.8 | -2.0 | 67.6*
CC(=O)Nc1ccc(C(=O)OCC(=O)NC(=O)NC2CCCCC2)cc1 | 86.4* | i | 13.9 | -1.1 | -1.0
Cc1ccnc(NC(=O)c2sc3cc(Cl)ccc3c2Cl)c1 | 80.6* | i | 15.6 | -1.3 | -9.4
O=C(O)C1Sc2[nH]c(=O)sc2C2c3ccc(O)cc3OC(=O)C12 (centres undefined) | -1.3 | + | 5.6 | -2.2 | 19.0
Cc1cc(C)n2cc(CSCC(=O)O)nc2n1 | -2.5 | + | 8.0 | -1.9 | -13.0
CC(=O)Nc1cccc(NC(=O)CSc2nn3c(=O)c(C)nnc3s2)c1 | x | i | 20.4 | -0.6 | 66.8*
COc1cc2ncnc(NCCCN3CCOCC3)c2cc1OC | 3.9 | i | 5.8 | -1.9 | -3.7
Cc1c(N2C(=O)CSC2c2ccccc2)c(=O)n(-c2ccccc2)n1C (centres undefined) | -0.4 | i | -3.3 | -0.4 | -4.7
Cn1c(CCCCCN)nc2ccccc21 | -3.7 | i | 0.7 | -4.0 | x
Cn1c(SCC(N)=O)nnc1-c1ccc(S(=O)(=O)N2CCCC2)cc1 | 41.8* | i | 17.4 | 0.0 | 2.8
COc1ccc(NC(=O)[C@@H]2[C@@H]3C(=O)N(C4CCCCC4)C(=O)[C@@H]3C3c4ccccc4C=CN32)cc1 (some centres undefined) | -4.9 | i | -1.9 | 0.5 | 11.8*
SMILES | CAL PDZ FP-1 | Rce1 inhib | AI-2 QS modul | CAL PDZ FP-2 | ARNT TACC3 PPI
CCNc1nc(OC)nc(N(OC)S(=O)(=O)c2ccc(C)cc2)n1 | 73.6* | i | 23.4 | x | -34.1
CCC(Sc1ccccn1)C(=O)Nc1cccc([N+](=O)[O-])c1 (centres undefined) | -0.5 | i | 28.1 | -1.7 | 1.9
COc1cc(C#N)ccc1OCC(=O)NCc1cccs1 | 0.1 | i | 21.4 | -2.1 | -5.9
O=C(CNc1cccc(S(=O)(=O)N2CCCCCC2)c1)Nc1cccc([N+](=O)[O-])c1 | 5.3 | x | x | -0.4 | 49.7*
Cc1ccc(S(=O)(=O)NCCC(=O)N2CC(C)OC(C)C2)cc1 (centres undefined) | -5.1 | i | 37.6 | -1.8 | -6.7
CCN1CCN(C(c2ccccc2)c2nnnn2Cc2ccccc2)CC1 (centres undefined) | -8.4 | i | 12.9 | -2.0 | -2.7
COc1ccc(CCC(=O)Nc2ncc(C)s2)cc1OC | 50.5* | i | 18.8 | -0.8 | 11.1
O=C(NCc1csc(-c2cccs2)n1)C1CCCCC1 | 32.6* | i | 25.9 | -0.2 | -5.2
COc1ccc(C2c3c(ncn(Cc4ccco4)c3=N)Oc3ccc4ccccc4c32)cc1 (centres undefined) | -3.7 | i | 43.0 | -2.0 | 4.7
O=C(COc1cc(Cl)ccc1Cl)Nc1nnc(C2CC2)s1 | 37.3* | i | 7.8 | -0.5 | 1.6
CC(C)=CC(=O)Nc1cccc(S(=O)(=O)NC2=NCCCCC2)c1 | 47.1* | x | x | 0.6 | -0.6
COc1ccc(CC(=O)Nc2cc(C)ccc2O)cc1OC | -4.9 | i | -78.0* | -2.7 | -4.0
CCOc1ccc(NC(=O)NCc2ccccn2)cc1 | -0.2 | i | 27.3 | -2.0 | -4.7
COc1ccc(Nc2ncc(C(=O)N3CCC(C(N)=O)CC3)c3ccccc23)cc1 | 71.5* | i | 3.7 | -1.3 | -2.3
O=C(COc1ccccc1C(=O)N/N=C\c1ccc(O)c(O)c1)N/N=C/c1ccc(O)c(O)c1 | -4.2 | i | 50.4 | -0.9 | x
COc1cc2nc(=S)n(CCCN3CCOCC3)c(N)c2cc1OC | 5.4 | x | x | -1.8 | 55.6*
O=C(O)C(NC(=O)C1CCCN1C(=O)OCc1ccccc1)c1ccccc1 (centres undefined) | -1.7 | i | 14.3 | -0.4 | -7.9
CCn1cc([N+](=O)[O-])c(C(=O)Nc2ccn(Cc3ccccc3F)n2)n1 | -0.4 | i | -1.0 | -0.3 | -13.5
COC(=O)CN1C(=O)CSc2ncccc21 | -0.6 | i | 8.0 | -0.5 | -3.8
O=c1cc[nH]c2c1ccc1cccnc12 | -1.8 | i | 7.2 | -0.1 | 60.7*
OCC1(CCOc2ccccc2)CCN(Cc2cccn2-c2ncccn2)CC1 | 55.8* | x | 12.4 | -0.6 | 2.3
Cc1ccc(-c2nc3ccc([N+](=O)[O-])cc3[nH]2)cc1 | x | i | 48.9 | -0.7 | 7.4
CCC1CCCCN1C(=O)c1ccc(OC2CCN(C(=O)COC)CC2)cc1 (centres undefined) | x | i | 11.5 | -1.0 | x
O=C(COC(=O)c1n[nH]c2ccccc12)Nc1ccccc1 | -4.1 | i | -65.7 | -2.1 | -5.9
CCN(CC(=O)Nc1ccc(NC(C)=O)cc1)Cc1c(O)ccc2cc(Br)ccc12 | -3.8 | x | x | -2.7 | -3.7
Cc1ccccc1NC(=S)N(Cc1ccco1)C(C)c1cccs1 (centres undefined) | 47.2* | i | 3.2 | 18.8 | -9.2
CCN(CC)C(=O)COc1coc(CN2CCN(c3ccc(F)cc3)CC2)cc1=O | -4.0 | i | 28.2 | -0.9 | -4.7
O=Cc1ccc2ccc3cccnc3c2n1 | 55.0* | i | 37.9 | -0.8 | 66.9*
O=C(NCc1ccccn1)c1ccc([N+](=O)[O-])cc1 | -2.2 | i | 11.4 | -2.3 | x
